According to publication PMC8721254 (Journal of Advanced Research, 2021):

Legend:
[1] = test system: RBL-2H3 cells; assay: β-hexosaminidase; format: cell-based, rat; conditions: DNP-HSA-induced degranulation of RBL-2H3
Outline: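 Rat basophilic leukaemia RBL-2H3 cells were seeded at 72 × 10^3 cells/well and sensitized overnight with anti-DNP-HSA IgE, then moved to DMEM containing 1 mg/mL BSA. Test compound, vehicle (0.1% DMSO) or cromolyn was preincubated 5 min at 37 °C, and degranulation was triggered with DNP (10 ng/mL). After 1 h, supernatant β-hexosaminidase was read at 405 nm with p-nitrophenyl-N-acetyl-β-D-glucosaminide substrate. Values are relative to DNP-HSA as 100%, analysed by one-way ANOVA/Bonferroni.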

[2] = test system: OVA-induced allergic lung inflammation; assay: OVA-induced allergic lung inflammation and remodeling; format: in vivo, Balb/c mice; conditions: mice, oral, equimolar doses equivalent to 5.5 mg/kg prednisone (compound 7 9.1 mg/kg); for number of peribronchiolar eosinophils / number of peribronchiolar mast cells: vs allergic mice; for peribronchiolar collagen density / peribronchiolar smooth muscle (α-actin): vs vehicle-treated allergic mice
Outline: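 Male Balb/c mice, 4–5 weeks old (n = 5/group), sensitized with subcutaneous OVA on alum on days 1 and 11 plus intranasal OVA on day 11. Intranasal OVA challenges followed on two consecutive days weekly for six weeks; controls got saline. Oral dosing in 0.5% carboxymethyl cellulose (1 mL/kg) was given 30 min before each challenge, then daily for 4 weeks until euthanasia. Formalin-fixed lungs were scored for α-actin (immunohistochemistry) and collagen (Masson's trichrome); one-way ANOVA with Tukey test.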

[3] = Chemical stability in simulated gastric fluid; format: physicochemical; conditions: simulated gastric fluid (SGF) without pepsin, pH 1.2
Outline: (§1)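 Test compound was taken from a 10 mM DMSO stock and diluted into PBS pH 7.4 or pepsin-free SGF pH 1.2 (0.5% DMSO final), in triplicate. Samples were incubated at 37 ± 0.5 °C for 24 h with sampling at intervals. Parent compound, glucocorticoid, H2S-donor moiety and succinate metabolite were quantified by C18 RP-HPLC (CH3CN/water 0.1% TFA gradient; UV 234/250/300 nm) against calibration standards. Results are % remaining, mean ± SD, n = 3.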

[4] = Chemical stability in saline phosphate buffer; format: physicochemical; conditions: phosphate buffered saline (PBS), pH 7.4
Outline: as §1

[5] = Enzymatic stability in human serum; format: in vitro ADME
Outline: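 Sterile-filtered human serum was spiked with test compound from a 10 mM DMSO stock (1% DMSO), in triplicate, at 37 °C. Aliquots taken at intervals up to 24 h were deproteinized with an equal volume of CH3CN containing 0.1% TFA. Samples were vortexed, sonicated 3 min, centrifuged 5 min at 2500 g, filtered, and analysed by C18 RP-HPLC against calibration standards. Half-life is reported as mean ± SD, n = 3.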

[6] = test system: BSMCs; assay: Intracellular H2S release; format: cell-based; conditions: WSP-1-preloaded BSMCs, 40 min
Outline: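 Bronchial smooth muscle cells were grown at 37 °C in 5% CO2 with 1% pen/strep and seeded at 30 × 10^3 cells/well. Cells were loaded with the H2S-sensitive dye WSP-1, then exposed to test compound, vehicle, or diallyl disulfide as reference donor. Fluorescence was recorded spectrofluorometrically for 40 min and expressed as fluorescence index, mean ± SEM.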

[7] = test system: BSMCs; assay: Membrane hyperpolarizing effects on BSMCs; format: cell-based; conditions: reference NS1619 10 µM

| Compound | inhibition of mast cell degranulation (β-hexosaminidase release) ([1]; 100 and 300 µM) | number of peribronchiolar eosinophils [2] | number of peribronchiolar mast cells [2] | peribronchiolar collagen density [2] | peribronchiolar smooth muscle (α-actin) [2] | remaining at 24 h, 50 µM [3] [%] | remaining at 24 h, 50 µM [4] [%] | half-life at 100 µM [5] [min] | Intracellular H2S release, fluorescence index (FI) ([6]; 100 and 300 µM) | hyperpolarizing effect compared to NS1619 10 µM ([7]; 100 µM) | hyperpolarizing effect compared to NS1619 10 µM ([7]; 300 µM) | Intracellular H2S release, fluorescence index (FI) ([6]; 100 µM, vs vehicle) | inhibition of mast cell degranulation (β-hexosaminidase release) ([1]; 300 µM) | Intracellular H2S release, fluorescence index (FI) ([6]; 300 µM) |
| --- | --- | --- | --- | --- | --- | --- | --- | --- | --- | --- | --- | --- | --- | --- |
| C[C@]12C=CC(=O)C=C1CC[C@@H]1[C@@H]2C(=O)C[C@@]2(C)[C@H]1CC[C@]2(O)C(=O)CO [Compound 2, prednisone, reference compound] | totally inactive | significantly reduced | significantly reduced | efficient in reducing | efficient in reducing | – | – | – | – | – | – | – | – | – |
| C[C@@H]1C[C@H]2[C@@H]3CCC4=CC(=O)C=C[C@]4(C)[C@@]3(F)[C@@H](O)C[C@]2(C)[C@@]1(O)C(=O)COC(=O)CCC(=O)Oc1ccc(-c2cc(=S)ss2)cc1 [Compound 6, 2-((8S,9R,10S,11S,13S,14S,16R,17R)-9-fluoro-11,17-dihydroxy-10,13,16-trimethyl-3-oxo-6,7,8,9,10,11,12,13,14,15,16,17-dodecahydro-3H-cyclopenta[a]phenanthren-17-yl)-2-oxoethyl (4-(3-thioxo-3H-1,2-dithiol-5-yl)phenyl) succinate] | – | – | – | – | – | 99 ± 1 | 99 ± 2 | 10 ± 1 | did not cause any significant increase in fluorescence | – | – | – | – | – |
| C[C@]12C=CC(=O)C=C1CC[C@@H]1[C@@H]2C(=O)C[C@@]2(C)[C@H]1CC[C@]2(O)C(=O)COC(=O)CCC(=O)Oc1ccc(C(N)=S)cc1 [Compound 7, 4-carbamothioylphenyl (2-((8S,9S,10R,13S,14S,17R)-17-hydroxy-10,13-dimethyl-3,11-dioxo-6,7,8,9,10,11,12,13,14,15,16,17-dodecahydro-3H-cyclopenta[a]phenanthren-17-yl)-2-oxoethyl) succinate] | significant inhibitory effect on mast cell degranulation | significantly reduced | significantly reduced | significantly more efficient than the parent prednisone | significantly more efficient than the parent prednisone | 99 ± 1 | 97 ± 1 | 15 ± 2 | significant increase in the intracellular level of H2S | about 240% | about 309% | – | – | – |
| C[C@]12C=CC(=O)C=C1CC[C@@H]1[C@@H]2C(=O)C[C@@]2(C)[C@H]1CC[C@]2(O)C(=O)COC(=O)CCC(=O)Oc1ccc(-c2cc(=S)ss2)cc1 [Compound 8, 2-((8S,9S,10R,13S,14S,17R)-17-hydroxy-10,13-dimethyl-3,11-dioxo-6,7,8,9,10,11,12,13,14,15,16,17-dodecahydro-3H-cyclopenta[a]phenanthren-17-yl)-2-oxoethyl (4-(3-thioxo-3H-1,2-dithiol-5-yl)phenyl) succinate] | – | – | – | – | – | 99 ± 1 | 99 ± 2 | 9 ± 2 | did not cause any significant increase in fluorescence | – | – | – | – | – |
| C=CCSSCC=C [DADS, diallyl disulfide, reference compound] | – | – | – | – | – | – | – | – | – | – | – | significant FI increase | – | – |
| NC(=S)c1ccc(O)cc1 [TBZ, 4-hydroxy-thiobenzamide, reference compound] | – | – | – | – | – | – | – | – | – | 38% | 43% | slight increase of FI | significant inhibition of RBL-2H3 degranulation | massive increase in FI |
